These results are taken from ChEMBL document CHEMBL1811897, “Nicotinic acetylcholine receptor efficacy and pharmacological properties of 3-(substituted phenyl)-2β-substituted tropanes” (J Med Chem, 2010).

Molecules are shown by their SMILES. Active and inactive are the calls of the source.

T2 sequence (P02708 whole entry): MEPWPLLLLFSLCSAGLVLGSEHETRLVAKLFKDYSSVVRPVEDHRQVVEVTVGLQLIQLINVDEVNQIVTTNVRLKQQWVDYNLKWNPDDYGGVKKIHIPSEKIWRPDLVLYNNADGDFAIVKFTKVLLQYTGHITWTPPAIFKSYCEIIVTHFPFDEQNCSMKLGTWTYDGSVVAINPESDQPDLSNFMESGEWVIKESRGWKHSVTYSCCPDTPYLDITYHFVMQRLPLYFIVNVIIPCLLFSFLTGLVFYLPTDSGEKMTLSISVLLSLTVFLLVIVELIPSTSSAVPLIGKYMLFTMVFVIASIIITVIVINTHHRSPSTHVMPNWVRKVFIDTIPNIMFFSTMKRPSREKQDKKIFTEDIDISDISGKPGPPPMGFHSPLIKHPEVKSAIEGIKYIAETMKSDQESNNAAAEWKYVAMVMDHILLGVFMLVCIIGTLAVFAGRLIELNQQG
T2 sequence (P07510 whole entry): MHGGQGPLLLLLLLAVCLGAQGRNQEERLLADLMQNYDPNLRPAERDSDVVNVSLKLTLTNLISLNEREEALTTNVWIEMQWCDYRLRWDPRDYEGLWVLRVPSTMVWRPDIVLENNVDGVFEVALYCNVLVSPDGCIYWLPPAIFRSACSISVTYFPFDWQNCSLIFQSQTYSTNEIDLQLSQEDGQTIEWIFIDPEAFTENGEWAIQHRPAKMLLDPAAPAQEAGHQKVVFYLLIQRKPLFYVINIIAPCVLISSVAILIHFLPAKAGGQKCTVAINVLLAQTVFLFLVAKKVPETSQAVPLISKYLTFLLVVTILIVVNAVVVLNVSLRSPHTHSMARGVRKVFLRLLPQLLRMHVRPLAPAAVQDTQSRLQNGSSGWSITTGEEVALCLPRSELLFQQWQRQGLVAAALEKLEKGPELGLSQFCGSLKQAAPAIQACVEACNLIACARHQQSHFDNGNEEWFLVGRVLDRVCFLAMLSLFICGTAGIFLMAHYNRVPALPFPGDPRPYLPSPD
T2 sequence (P11230 whole entry): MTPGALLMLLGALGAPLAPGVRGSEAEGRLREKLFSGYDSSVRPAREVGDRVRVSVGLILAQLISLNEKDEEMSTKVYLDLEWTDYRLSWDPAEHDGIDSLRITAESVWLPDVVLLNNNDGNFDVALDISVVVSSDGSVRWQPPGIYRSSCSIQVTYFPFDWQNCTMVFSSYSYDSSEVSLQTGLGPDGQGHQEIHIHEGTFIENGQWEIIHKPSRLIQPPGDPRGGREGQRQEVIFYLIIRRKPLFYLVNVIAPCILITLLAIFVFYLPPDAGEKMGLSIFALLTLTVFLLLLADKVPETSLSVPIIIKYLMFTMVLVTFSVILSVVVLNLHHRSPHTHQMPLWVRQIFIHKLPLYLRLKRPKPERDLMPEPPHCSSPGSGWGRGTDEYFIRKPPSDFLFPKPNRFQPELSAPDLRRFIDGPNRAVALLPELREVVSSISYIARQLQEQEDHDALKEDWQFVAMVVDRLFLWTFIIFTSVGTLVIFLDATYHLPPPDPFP
T2 sequence (Q07001 whole entry): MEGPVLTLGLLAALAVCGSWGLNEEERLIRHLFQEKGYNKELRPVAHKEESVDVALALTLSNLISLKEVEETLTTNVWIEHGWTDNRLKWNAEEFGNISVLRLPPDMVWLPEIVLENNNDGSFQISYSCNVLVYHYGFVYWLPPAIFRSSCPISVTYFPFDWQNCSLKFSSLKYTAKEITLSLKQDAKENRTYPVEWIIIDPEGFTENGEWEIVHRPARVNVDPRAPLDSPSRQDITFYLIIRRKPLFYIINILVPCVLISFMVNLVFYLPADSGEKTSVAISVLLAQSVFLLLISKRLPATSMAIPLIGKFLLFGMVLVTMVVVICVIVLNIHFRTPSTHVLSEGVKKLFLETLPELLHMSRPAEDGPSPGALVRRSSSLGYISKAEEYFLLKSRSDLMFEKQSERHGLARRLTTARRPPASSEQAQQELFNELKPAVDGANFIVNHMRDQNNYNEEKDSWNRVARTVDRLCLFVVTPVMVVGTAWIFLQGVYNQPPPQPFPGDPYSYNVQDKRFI
T3 sequence (P17787 whole entry): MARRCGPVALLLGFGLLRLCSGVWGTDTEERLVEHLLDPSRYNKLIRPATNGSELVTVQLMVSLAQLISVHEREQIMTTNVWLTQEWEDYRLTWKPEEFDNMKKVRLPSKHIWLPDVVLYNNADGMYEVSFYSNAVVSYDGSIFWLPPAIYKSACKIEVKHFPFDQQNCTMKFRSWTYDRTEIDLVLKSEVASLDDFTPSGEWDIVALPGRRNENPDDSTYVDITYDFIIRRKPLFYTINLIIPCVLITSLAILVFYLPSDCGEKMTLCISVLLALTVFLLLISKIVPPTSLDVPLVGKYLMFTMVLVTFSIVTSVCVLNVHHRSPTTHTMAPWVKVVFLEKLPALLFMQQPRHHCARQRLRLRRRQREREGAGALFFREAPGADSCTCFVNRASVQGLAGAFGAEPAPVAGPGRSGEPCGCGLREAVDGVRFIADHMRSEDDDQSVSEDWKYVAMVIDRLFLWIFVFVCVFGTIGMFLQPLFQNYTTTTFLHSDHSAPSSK
T3 sequence (P43681 whole entry): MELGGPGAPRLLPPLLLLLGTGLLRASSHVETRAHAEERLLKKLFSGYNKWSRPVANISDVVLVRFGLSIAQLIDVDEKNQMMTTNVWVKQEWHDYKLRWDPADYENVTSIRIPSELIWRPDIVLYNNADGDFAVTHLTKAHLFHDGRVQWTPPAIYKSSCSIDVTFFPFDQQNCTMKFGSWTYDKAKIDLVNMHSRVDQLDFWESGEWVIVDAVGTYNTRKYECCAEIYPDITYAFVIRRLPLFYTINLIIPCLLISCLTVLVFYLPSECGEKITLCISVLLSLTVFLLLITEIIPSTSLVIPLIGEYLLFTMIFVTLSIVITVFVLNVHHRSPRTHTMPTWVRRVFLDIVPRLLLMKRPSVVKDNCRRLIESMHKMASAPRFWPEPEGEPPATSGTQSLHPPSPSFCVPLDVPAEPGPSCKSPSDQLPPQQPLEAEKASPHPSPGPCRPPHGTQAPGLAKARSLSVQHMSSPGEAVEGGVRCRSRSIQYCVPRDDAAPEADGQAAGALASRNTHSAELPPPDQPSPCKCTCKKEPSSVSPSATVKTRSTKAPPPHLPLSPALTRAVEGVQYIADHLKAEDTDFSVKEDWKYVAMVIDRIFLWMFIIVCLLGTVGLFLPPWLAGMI
Sequence of Sodium-dependent serotonin transporter (P31645 whole entry): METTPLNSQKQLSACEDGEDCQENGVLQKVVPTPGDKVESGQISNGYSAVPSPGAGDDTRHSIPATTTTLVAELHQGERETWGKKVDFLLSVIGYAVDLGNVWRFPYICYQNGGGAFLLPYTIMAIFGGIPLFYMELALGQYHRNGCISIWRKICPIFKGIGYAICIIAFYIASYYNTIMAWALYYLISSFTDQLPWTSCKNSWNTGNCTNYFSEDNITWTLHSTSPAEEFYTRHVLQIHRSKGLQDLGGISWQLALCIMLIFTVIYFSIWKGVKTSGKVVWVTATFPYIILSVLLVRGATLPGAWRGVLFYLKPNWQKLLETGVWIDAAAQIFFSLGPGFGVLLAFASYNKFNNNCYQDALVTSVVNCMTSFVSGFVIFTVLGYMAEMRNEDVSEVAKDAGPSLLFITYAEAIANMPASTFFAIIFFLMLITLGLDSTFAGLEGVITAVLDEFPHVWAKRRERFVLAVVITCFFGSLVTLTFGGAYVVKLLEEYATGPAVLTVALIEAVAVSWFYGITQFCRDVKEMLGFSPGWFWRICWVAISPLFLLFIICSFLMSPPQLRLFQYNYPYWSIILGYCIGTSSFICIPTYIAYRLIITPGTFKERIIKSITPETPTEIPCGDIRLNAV

For one assay, the target named is T1, Neuronal acetylcholine receptor; alpha4/beta4 (Homo sapiens, UniProt P30926+P43681). Description: Agonist activity against human alpha4beta4 nAChR in SHEP1 cells assessed as 86Rb+ efflux at 5 nM to 100 uM. Type of assay: functional, cell-based.
T1 sequence (P30926 whole entry): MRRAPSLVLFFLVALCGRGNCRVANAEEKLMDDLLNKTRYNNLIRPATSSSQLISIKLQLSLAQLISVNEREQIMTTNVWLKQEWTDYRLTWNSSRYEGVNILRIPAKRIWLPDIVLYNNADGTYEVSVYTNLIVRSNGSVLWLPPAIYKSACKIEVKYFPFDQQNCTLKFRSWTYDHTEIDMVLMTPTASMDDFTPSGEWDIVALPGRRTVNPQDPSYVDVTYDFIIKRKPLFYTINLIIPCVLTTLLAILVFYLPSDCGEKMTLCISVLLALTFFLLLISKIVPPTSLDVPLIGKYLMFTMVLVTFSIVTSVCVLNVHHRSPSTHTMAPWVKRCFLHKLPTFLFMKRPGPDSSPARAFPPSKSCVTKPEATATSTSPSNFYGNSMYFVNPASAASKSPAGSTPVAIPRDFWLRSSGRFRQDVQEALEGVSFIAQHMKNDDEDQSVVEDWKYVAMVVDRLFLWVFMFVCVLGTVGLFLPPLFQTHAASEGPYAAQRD
T1 sequence (P43681 whole entry): as the sequence (P43681 whole entry) above
Conditions: not given
The essentials: (§1)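 Test ligands were applied alone at ~5 nM to 100 μM in 86Rb+ efflux assays. Cells were TE671/RD (endogenous muscle-type α1*), SH-SY5Y (endogenous α3β4*) or transfected SH-EP1 (human α4β2 or α4β4). Non-specific efflux was subtracted. Intrinsic activity was normalized to specific efflux, defined as efflux with fully efficacious carbamylcholine minus efflux with buffer alone.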
Take `COC(=O)[C@@H]1[C@H]2CC[C@@H](C[C@H]1c1ccc(Cl)c(C)c1)N2C`: the result was inactive.
On to `COc1ccc(-c2cc([C@H]3[C@@H](c4ccc(Cl)cc4)C[C@@H]4CC[C@H]3N4C)on2)cc1`, for which the result was inactive.

The species named for a further assay is Homo sapiens. Description: Selectivity for human ganglionic alpha3beta4alpha5beta2 nAChR over human alpha4beta2 nAChR.
Conditions: not given
Take `COc1ccc(-c2cc([C@H]3[C@@H](c4ccc(Cl)cc4)C[C@@H]4CC[C@H]3N4C)on2)cc1`: the Ratio IC50 is 8.

A further assay has as its system Mus musculus. Description: Inhibition of nicotine-induced antinociception activity in ICR mouse assessed as paw licking and jumping latency dministered subcutaneously 15 mins prior to nicotine challenge and measured after 5 mins of 2.5 mg/kg nicotine challenge by hot plate test. In kind it is functional, organism-based. More on the design: dose 2.5 mg/kg, route subcutaneous.
Conditions: not given
The essentials: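 Hot plate was held at 55 °C with a 40 s cutoff. End-point was paw lick or jump. Control latency was measured twice, ≥10 min apart. Response was calculated as %MPE. Groups of 8–12; AD50 from ≥4 doses.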
On to `COC(=O)[C@@H]1[C@H]2CC[C@@H](C[C@H]1c1ccc(Cl)c(C)c1)N2C`, for which the IC50 was more than 20 mg/kg.
As to `COc1ccc(-c2cc([C@H]3[C@@H](c4ccc(Cl)cc4)C[C@@H]4CC[C@H]3N4C)on2)cc1`, the IC50 is more than 20 mg/kg.

The target in a further assay is Sodium-dependent noradrenaline transporter (Homo sapiens, UniProt P23975). The experiment in a line: Inhibition of human NET expressed in HEK293 cells assessed as inhibition of [3H]NE reuptake after 10 mins by scintillation counting. In kind it is cell-based.
Conditions: not given
Regarding `COC(=O)[C@@H]1[C@H]2CC[C@@H](C[C@H]1c1ccc(Cl)c(C)c1)N2C`, the IC50 is 0.0065 µM.
`COc1ccc(-c2cc([C@H]3[C@@H](c4ccc(Cl)cc4)C[C@@H]4CC[C@H]3N4C)on2)cc1`: the IC50 was found to be 0.026 µM.

In the next assay the test system is Mus musculus. Description: Inhibition of nicotine-induced antinociception activity in ICR mouse assessed as latency to remove tail administered subcutaneously 15 mins prior to nicotine challenge and measured after 5 mins of 2.5 mg/kg nicotine challenge by tail-flick test. Type of assay: functional, organism-based. More on the design: dose 2.5 mg/kg, route subcutaneous.
Conditions: not given
Summed up: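 Radiant heat was aimed at the upper tail, with a 10 s cutoff. Baseline latency was 2–4 s for each mouse. Response was expressed as %MPE. AD50 with confidence limits came from ≥4 doses and ≥8 mice per dose.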
Take `COC(=O)[C@@H]1[C@H]2CC[C@@H](C[C@H]1c1ccc(Cl)c(C)c1)N2C`: the IC50 worked out at 0.026 mg/kg.
For the compound `COc1ccc(-c2cc([C@H]3[C@@H](c4ccc(Cl)cc4)C[C@@H]4CC[C@H]3N4C)on2)cc1`, the IC50 came out at 0.018 mg/kg.

Another assay addresses Neuronal acetylcholine receptor; alpha3/beta4 (Homo sapiens) (UniProt P30926+P32297). The experiment in a line: Antagonist activity against human ganglionic alpha3beta4 nAChR in SHSY5Y cells assessed as inhibition of carbamylcholine induced 86Rb+ efflux at 10 uM. As to conditions: SH-SY5Y. In kind it is functional, cell-based.
With `COc1ccc(-c2cc([C@H]3[C@@H](c4ccc(Cl)cc4)C[C@@H]4CC[C@H]3N4C)on2)cc1`, the inhibition entry was “Active”.

A further assay concerns the target T2, Acetylcholine receptor; alpha1/beta1/delta/gamma (Homo sapiens, UniProt P02708+P07510+P11230+Q07001). Description: Antagonist activity against human muscle-type alpha1beta1gammadelta nAChR in TE671/RD cells assessed as inhibition of carbamylcholine induced 86Rb+ efflux. In kind it is functional, cell-based.
Conditions: not given
Summed up:
(§2)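 86Rb+ efflux was evoked by carbamylcholine at its EC80–EC90 concentration, with test ligand present. Cells were TE671/RD (α1*), SH-SY5Y (α3β4*) or transfected SH-EP1 (α4β2 or α4β4). For weak antagonists the minimum was fixed at 0%.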
As to `COC(=O)[C@@H]1[C@H]2CC[C@@H](C[C@H]1c1ccc(Cl)c(C)c1)N2C`, the IC50 turned out to be 13 µM.
Regarding `COc1ccc(-c2cc([C@H]3[C@@H](c4ccc(Cl)cc4)C[C@@H]4CC[C@H]3N4C)on2)cc1`, the IC50 came to 19 µM.

The species named for a further assay is Homo sapiens. The experiment in a line: Selectivity for human ganglionic alpha3beta4alpha5beta2 nAChR over human alpha1beta1gammadelta nAChR.
Conditions: not given
`COc1ccc(-c2cc([C@H]3[C@@H](c4ccc(Cl)cc4)C[C@@H]4CC[C@H]3N4C)on2)cc1`: the Ratio IC50 was 11.

The next assay has as its system Mus musculus. Description: Inhibition of nicotine-induced hypolocomotion in ICR mouse assessed as number of photocell interruption dministered subcutaneously 15 mins prior to nicotine challenge and measured after 5 mins of […] nicotine challenge. Type of assay: functional, organism-based. More on the design: dose 1.5 mg/kg, route subcutaneous.
Conditions: not given
Consider `COC(=O)[C@@H]1[C@H]2CC[C@@H](C[C@H]1c1ccc(Cl)c(C)c1)N2C`, for which the IC50 turned out to be 5.3 mg/kg.
Same read-out and setting: the value for `COc1ccc(-c2cc([C@H]3[C@@H](c4ccc(Cl)cc4)C[C@@H]4CC[C@H]3N4C)on2)cc1` was more than 20 mg/kg.

The next assay concerns the target Sodium-dependent serotonin transporter (Homo sapiens, UniProt P31645). The experiment in a line: Inhibition of human SERTexpressed in HEK293 cells assessed as inhibition of [3H]5HT reuptake after 10 mins by scintillation counting.
Conditions: not given
Type of assay: cell-based.
Turning to `COC(=O)[C@@H]1[C@H]2CC[C@@H](C[C@H]1c1ccc(Cl)c(C)c1)N2C`, the IC50 worked out at 0.105 µM.
For `COc1ccc(-c2cc([C@H]3[C@@H](c4ccc(Cl)cc4)C[C@@H]4CC[C@H]3N4C)on2)cc1`, the IC50 is 2 µM.

The species named for the next assay is Homo sapiens. Description: Selectivity ratio for human DAT over human SERT.
Conditions: not given
For `COC(=O)[C@@H]1[C@H]2CC[C@@H](C[C@H]1c1ccc(Cl)c(C)c1)N2C`, the Ratio IC50 is 2.

Another assay concerns the target T3, Neuronal acetylcholine receptor; alpha4/beta2 (Homo sapiens, UniProt P17787+P43681). Description: Antagonist activity against human alpha4beta2 nAChR in SHEP1 cells assessed as inhibition of carbamylcholine induced 86Rb+ efflux.
Conditions: not given
Type of assay: functional, cell-based. Summed up:
as §2
As for `COC(=O)[C@@H]1[C@H]2CC[C@@H](C[C@H]1c1ccc(Cl)c(C)c1)N2C`, the IC50 stood at 29 µM.
Take `COc1ccc(-c2cc([C@H]3[C@@H](c4ccc(Cl)cc4)C[C@@H]4CC[C@H]3N4C)on2)cc1`: the IC50 came to 15 µM.

The target of another assay is T3, Neuronal acetylcholine receptor; alpha4/beta2. Description: Agonist activity at human alpha4beta2 nAChR in SHEP1 cells assessed as 86Rb+ efflux at 5 nM to 100 uM. Type of assay: functional, cell-based.
Conditions: not given
The essentials:
as §1
With `COC(=O)[C@@H]1[C@H]2CC[C@@H](C[C@H]1c1ccc(Cl)c(C)c1)N2C`, the result was inactive.
As for `COc1ccc(-c2cc([C@H]3[C@@H](c4ccc(Cl)cc4)C[C@@H]4CC[C@H]3N4C)on2)cc1`, the result was inactive.

For the next assay, the system named is Mus musculus. The experiment in a line: Inhibition of nicotine-induced conditioned place preference in ICR mouse assessed as activity count and time spent in chamberdministered subcutaneously 15 mins prior to 0.5 mg/kg nicotine challenge up to 4 days using photosensors. In kind it is functional, organism-based.
Conditions: not given
On the set-up: dose 0.5 mg/kg, route subcutaneous. Summed up:
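Unbiased three-compartment CPP in male ICR mice. Day 1: 5 min confinement to the middle compartment, then 15 min free access; mice were grouped by equal bias. Days 2–4: vehicle or test drug s.c. 15 min before nicotine (0.5 mg/kg s.c.) in the paired side, with saline on the opposite side, 20 min sessions. Day 5: drug-free test with photosensor recording. AD50 from ≥3 doses, ≥8 mice per dose.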
As to `COC(=O)[C@@H]1[C@H]2CC[C@@H](C[C@H]1c1ccc(Cl)c(C)c1)N2C`, the IC50 is 0.15 mg/kg.

In a further assay the target is Sodium-dependent dopamine transporter (Homo sapiens, UniProt Q01959). Description: Inhibition of human DAT expressed in HEK293 cells assessed as inhibition of [3H]DA reuptake after 10 mins by scintillation counting. In kind it is cell-based.
Sequence of Sodium-dependent dopamine transporter (Q01959 whole entry): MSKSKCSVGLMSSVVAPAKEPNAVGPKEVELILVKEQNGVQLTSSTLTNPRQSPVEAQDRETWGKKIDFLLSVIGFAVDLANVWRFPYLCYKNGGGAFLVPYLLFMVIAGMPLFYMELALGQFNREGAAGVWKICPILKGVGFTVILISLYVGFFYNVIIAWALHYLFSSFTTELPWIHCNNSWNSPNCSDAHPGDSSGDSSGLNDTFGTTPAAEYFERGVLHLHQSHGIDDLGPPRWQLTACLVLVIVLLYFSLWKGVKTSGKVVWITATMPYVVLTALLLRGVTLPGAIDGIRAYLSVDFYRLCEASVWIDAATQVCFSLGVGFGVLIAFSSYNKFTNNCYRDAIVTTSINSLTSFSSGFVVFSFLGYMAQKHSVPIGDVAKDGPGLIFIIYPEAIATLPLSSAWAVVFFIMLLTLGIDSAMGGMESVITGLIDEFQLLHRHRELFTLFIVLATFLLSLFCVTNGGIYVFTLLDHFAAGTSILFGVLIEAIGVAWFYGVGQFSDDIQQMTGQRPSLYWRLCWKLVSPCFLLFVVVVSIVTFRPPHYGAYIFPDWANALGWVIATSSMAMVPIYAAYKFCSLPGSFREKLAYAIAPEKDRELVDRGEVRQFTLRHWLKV
Conditions: not given
For the compound `COC(=O)[C@@H]1[C@H]2CC[C@@H](C[C@H]1c1ccc(Cl)c(C)c1)N2C`, the IC50 turned out to be 0.003 µM.
For the compound `COc1ccc(-c2cc([C@H]3[C@@H](c4ccc(Cl)cc4)C[C@@H]4CC[C@H]3N4C)on2)cc1`, the IC50 came out at 0.0039 µM.

For a further assay, the system named is Mus musculus. Description: Antipyretic activity against nicotine-induced hypothermia in ICR mouse assessed as change in rectal temperature dministered subcutaneously 15 mins prior to nicotine challenge and measured after 30 mins of 2.5 mg/kg nicotine challenge. Type of assay: functional, organism-based. On the set-up: dose 2.5 mg/kg, route subcutaneous.
Conditions: not given
Summed up: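 Male ICR mice (20–25 g) were pretreated with saline or test drug 15 min before s.c. nicotine at 2.5 mg/kg. Rectal temperature was read by thermistor probe (24 mm insertion) just before and 30 min after nicotine, and the change was taken. Ambient temperature was 21–24 °C. AD50 with confidence limits came from ≥4 doses and ≥8 mice per dose.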
For the compound `COC(=O)[C@@H]1[C@H]2CC[C@@H](C[C@H]1c1ccc(Cl)c(C)c1)N2C`, the IC50 came out at 7 mg/kg.
As for `COc1ccc(-c2cc([C@H]3[C@@H](c4ccc(Cl)cc4)C[C@@H]4CC[C@H]3N4C)on2)cc1`, the IC50 was more than 20 mg/kg.

The target in the next assay is T2, Acetylcholine receptor; alpha1/beta1/delta/gamma. The experiment in a line: Agonist activity at human muscle-type alpha1beta1gammadelta nAChR in TE671/RD cells assessed as 86Rb+ efflux at 5 nM to 100 uM. Type of assay: functional, cell-based.
Conditions: not given
The essentials: as §1
Regarding `COC(=O)[C@@H]1[C@H]2CC[C@@H](C[C@H]1c1ccc(Cl)c(C)c1)N2C`, the outcome was inactive.
In the case of `COc1ccc(-c2cc([C@H]3[C@@H](c4ccc(Cl)cc4)C[C@@H]4CC[C@H]3N4C)on2)cc1`, the outcome was inactive.

For another assay, the species on record is Homo sapiens. Description: Selectivity for human ganglionic alpha3beta4alpha5beta2 nAChR over human alpha4beta4 nAChR.
Conditions: not given
For `COc1ccc(-c2cc([C@H]3[C@@H](c4ccc(Cl)cc4)C[C@@H]4CC[C@H]3N4C)on2)cc1`, the Ratio IC50 is more than 56.

The species named for the next assay is Homo sapiens. Description: Selectivity ratio for human DAT over human NET.
Conditions: not given
With `COC(=O)[C@@H]1[C@H]2CC[C@@H](C[C@H]1c1ccc(Cl)c(C)c1)N2C`, the Ratio IC50 is 2.

A further assay deals with T1, Neuronal acetylcholine receptor; alpha4/beta4. Description: Antagonist activity against human alpha4beta4 nAChR in SHEP1 cells assessed as inhibition of carbamylcholine induced 86Rb+ efflux. In kind it is functional, cell-based.
Conditions: not given
Summed up: as §2
`COC(=O)[C@@H]1[C@H]2CC[C@@H](C[C@H]1c1ccc(Cl)c(C)c1)N2C`: the IC50 worked out at 15 µM.
For the compound `COc1ccc(-c2cc([C@H]3[C@@H](c4ccc(Cl)cc4)C[C@@H]4CC[C@H]3N4C)on2)cc1`, the IC50 is more than 100 µM.
